# Calls of active or inactive are those of the source. No cut-off for these calls is given here.
# Assays:
# Mus musculus [1] = assay: Neurotoxicity in ip dosed mouse after 0.5 hrs by rotarod test; type: toxicity, organism-based; conditions: in vivo
# Summary of the method: (§1)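 Phase I screen: intraperitoneal injection into mice as suspension in 0.5% methylcellulose at 30, 100 and 300 mg/kg; MES, subcutaneous pentylenetetrazole and rota-rod minimal motor impairment assessed at 0.5 h and 4 h after dosing (2 h also reported for some MES readings). Value is minimum dose showing activity or toxicity.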
# Mus musculus [2] = assay: Neurotoxicity in ip dosed mouse after 4 hrs by rotarod test; type: toxicity, organism-based; conditions: in vivo; summary of the method: as §1
# [3] = Lipophilicity, log kw of compound by RP-HPLC; type: physicochemical
# Summary of the method: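 RP-HPLC on end-capped C18 column, acetonitrile-containing mobile phase at several concentrations; uracil as unretained marker for dead volume; UV detection at 214 nm, room temperature; three measurement sets averaged; log kw obtained by extrapolation of linear log k versus organic modifier fraction (log k = log kw − Sφ).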
# Mus musculus [4] = assay: Anticonvulsant activity in mouse at 300 mg/kg, ip; type: functional, organism-based; design: dose 300 mg/kg; summary of the method: as §1
# Mus musculus [5] = assay: Anticonvulsant activity in ip dosed mouse after 4 hrs by maximal electroshock test; type: functional; summary of the method: as §1
# Mus musculus [6] = assay: Anticonvulsant activity in mouse at 100 mg/kg, ip; type: functional, organism-based; design: dose 100 mg/kg; summary of the method: as §1
# Rattus norvegicus [7] = organism: Rattus norvegicus; assay: Displacement of [3H]muscimol from GABAA receptor in rat brain cortex; type: tissue-based
# Summary of the method: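 Rat brain membranes washed repeatedly in ice-cold 50 mM Tris-HCl pH 7.4, stored at −20 °C at least 18 h; incubated 10 min at 0 °C with 3 nM [3H]muscimol (stock) and eight test concentrations 10^-11–10^-4 M; nonspecific binding with GABA; filtration, scintillation counting, duplicates, iterative curve fitting.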
# Mus musculus [8] = assay: Toxicity in mouse at 30 mg/kg, ip; type: organism-based; design: dose 30 mg/kg, route intraperitoneal; conditions: in vivo; summary of the method: as §1
# Mus musculus [9] = assay: Anticonvulsant activity in ip dosed mouse after 0.5 hrs by subcutaneous pentylenetetrazole test; type: functional; summary of the method: as §1
# Mus musculus [10] = assay: Anticonvulsant activity in ip dosed mouse after 2 hrs by maximal electroshock test; type: functional; summary of the method: as §1
# Mus musculus [11] = assay: Anticonvulsant activity in ip dosed mouse after 0.5 hrs by maximal electroshock test; type: functional; summary of the method: as §1
# Rattus norvegicus [12] = assay: Neurotoxicity in rat at 30 mg/kg, po after 0.25 hrs by rotarod test; type: toxicity, organism-based; design: dose 30 mg/kg, route oral; conditions: in vivo
# Summary of the method: (§2)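 Phase VIa: oral administration to rats, four animals, fixed 30 mg/kg; MES protection and rota-rod neurotoxicity read at 0.25, 0.5, 1, 2 and 4 h post dose. Reported as number of animals protected (or showing toxicity) over number tested.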
# Rattus norvegicus [13] = assay: Neurotoxicity in rat at 30 mg/kg, po after 0.5 hrs by rotarod test; type: toxicity, organism-based; design: dose 30 mg/kg, route oral; conditions: in vivo; summary of the method: as §2
# Rattus norvegicus [14] = assay: Neurotoxicity in rat at 30 mg/kg, po after 1 hr by rotarod test; type: toxicity, organism-based; design: dose 30 mg/kg, route oral; conditions: in vivo; summary of the method: as §2
# Rattus norvegicus [15] = assay: Neurotoxicity in rat at 30 mg/kg, po after 2 hrs by rotarod test; type: toxicity, organism-based; design: dose 30 mg/kg, route oral; conditions: in vivo; summary of the method: as §2
# Rattus norvegicus [16] = assay: Neurotoxicity in rat at 30 mg/kg, po after 4 hrs by rotarod test; type: toxicity, organism-based; design: dose 30 mg/kg, route oral; conditions: in vivo; summary of the method: as §2
# Rattus norvegicus [17] = assay: Anticonvulsant activity in po dosed rat after 2 hrs by maximal electroshock test; type: functional
# Summary of the method: (§3)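 Phase II quantification in rats after oral dosing: median effective dose in MES and scPTZ seizure tests determined at the previously estimated time of peak effect, 2 h.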
# Rattus norvegicus [18] = assay: Anticonvulsant activity in po dosed rat after 2 hrs by subcutaneous pentylenetetrazole test; type: functional; summary of the method: as §3
# Mus musculus [19] = assay: Anticonvulsant activity in ip dosed mouse after 4 hrs by subcutaneous pentylenetetrazole test; type: functional; summary of the method: as §1
logKw [3],Activity (Rattus norvegicus [7]),Structure (SMILES),Minimum neurotoxic dose (Mus musculus [1]) [mg/kg],Activity (Mus musculus [4]),Activity (Mus musculus [5]) [mg/kg],also measured
2.977,,CC1CCC2(CC1)CC(=O)N(Nc1ccc(Cl)cc1Cl)C2=O (stereo unspecified),100,inactive,,Activity (Mus musculus [2]): 100 mg/kg
2.847,,CC1CCCCC12CC(=O)N(Nc1ccc(Cl)cc1Cl)C2=O (stereo unspecified),,Active,300,Activity (Mus musculus [9]): 300 mg/kg
2.095,,O=C1CC2(CCCC2)C(=O)N1Nc1ccccc1Cl,,Active,,Activity (Mus musculus [11]): 300 mg/kg; Activity (Mus musculus [9]): 300 mg/kg; Activity (Rattus norvegicus [12]): Non-toxic; Activity (Rattus norvegicus [13]): Non-toxic; Activity (Rattus norvegicus [14]): Non-toxic; Activity (Rattus norvegicus [15]): Non-toxic; Activity (Rattus norvegicus [16]): Non-toxic
2.419,inactive,O=C1CC2(CCCC2)C(=O)N1Nc1ccc(Cl)cc1Cl,300,,300,Activity (Mus musculus [11]): 100 mg/kg; Activity (Mus musculus [6]): Active; Activity (Rattus norvegicus [12]): Non-toxic; Activity (Rattus norvegicus [13]): Non-toxic; Activity (Rattus norvegicus [14]): Non-toxic; Activity (Rattus norvegicus [15]): Non-toxic; Activity (Rattus norvegicus [16]): Non-toxic; ED50 (Rattus norvegicus [17]): > 180 mg/kg; TD50 (Rattus norvegicus [17]): > 250 mg/kg; ED50 (Rattus norvegicus [18]): > 125 mg/kg; TD50 (Rattus norvegicus [18]): > 250 mg/kg
2.634,inactive,O=C1CC2(CCCCC2)C(=O)N1Nc1ccc(Cl)cc1Cl,,,100,Activity (Mus musculus [19]): 300 mg/kg; Activity (Mus musculus [6]): Active; Activity (Rattus norvegicus [12]): Non-toxic; Activity (Rattus norvegicus [13]): Non-toxic; Activity (Rattus norvegicus [14]): Non-toxic; Activity (Rattus norvegicus [15]): Non-toxic; Activity (Rattus norvegicus [16]): Non-toxic
2.976,,CC1CCCC2(CC(=O)N(Nc3ccc(Cl)cc3Cl)C2=O)C1 (stereo unspecified),,inactive,,

# More lines, now with the values behind:
Structure (SMILES),logKw [3],Activity (Rattus norvegicus [7]),Minimum neurotoxic dose (Mus musculus [1]) [mg/kg],Activity (Mus musculus [4]),Activity (Mus musculus [5]) [mg/kg],also measured
O=C1CC2(CCCCC2)C(=O)N1Nc1ccc(Br)cc1,2.337,inactive,30,,100,Activity (Mus musculus [6]): Active; Activity (Mus musculus [8]): Toxic
CC1CCCCC12CC(=O)N(Nc1ccccc1Cl)C2=O (stereo unspecified),2.515,,100,inactive,,
CC1CCCCC12CC(=O)N(Nc1ccc(Br)cc1)C2=O (stereo unspecified),2.561,,,Active,300,Activity (Mus musculus [2]): 300 mg/kg; Activity (Mus musculus [10]): 100 mg/kg
O=C1CC(C2CCCCC2)C(=O)N1Nc1ccccc1Cl (stereo unspecified),2.536,,,inactive,,
O=C1CC2(CCCC2)C(=O)N1Nc1ccc(Br)cc1,2.115,inactive,100,Active,300,Activity (Mus musculus [9]): 300 mg/kg; Activity (Mus musculus [10]): 100 mg/kg
O=C1CC(C2CCCCC2)C(=O)N1Nc1ccc(Cl)cc1Cl (stereo unspecified),2.896,,,inactive,,
O=C1CC2(CCCCC2)C(=O)N1Nc1ccccc1Cl,2.322,,,inactive,,

# Source: ChEMBL document CHEMBL1149755, “Synthesis, physicochemical and anticonvulsant properties of new N-phenylamino derivatives of 2-azaspiro[4.4]nonane- and [4.5]decane-1,3-diones: part V” (Eur J Med Chem, 2008)
